Consider 13 compounds from ChEMBL document CHEMBL1138570, “2-Acylhydrazino-5-arylpyrrole derivatives: synthesis and antifungal activity evaluation” (Eur J Med Chem, 2009).

Values after ≈ are worked out from the molar mass of the structure shown.

Holding throughout (assay type): functional
The subject of assay [1] is Nakaseomyces glabratus. Put plainly: Antimicrobial activity against Candida glabrata by broth microdilution method. The method in brief:
(§1)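 MIC by NCCLS broth microdilution. Medium was RPMI 1640 with L-glutamine, buffered with 0.165 M MOPS at pH 7.0. Twofold drug dilutions ran 0.008–200 mg/L. Inoculum was set spectrophotometrically to 10⁶ CFU/mL, then diluted in medium to 2 ×10⁴ cells/mL. Plates were incubated overnight at 35 °C in humid air, agitated, and read visually and at 450 nm.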
(Dilution methods test growth across graded concentrations, often in twofold steps.)

In assay [2] the test system is Candida albicans. Put plainly: Antimicrobial activity against Candida albicans ATCC 10231 after 72 hrs by broth microdilution method. The note with it: ATCC 10231, 72 h. The method in brief: (§2)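 MFC: after MIC reading, a sample from each well was plated on Sabouraud dextrose agar and incubated 72 h at 35 °C. MFC was taken as the minimum concentration killing >99% of the original inoculum. The MIC step was NCCLS broth microdilution in MOPS-buffered RPMI 1640 (pH 7.0), with 2 ×10⁴ cells/mL, overnight at 35 °C.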

Assay [3] relates to Candida albicans. Put plainly: Antimicrobial activity against Candida albicans ATCC 10231 by broth microdilution method. An outline of the steps:
as §1

Assay [4] deals with Pichia kudriavzevii. Put plainly: Antimicrobial activity against Candida krusei after 72 hrs by broth microdilution method. An outline of the steps: as §2
Assay [5] deals with Nakaseomyces glabratus. Put plainly: Antimicrobial activity against Candida glabrata after 72 hrs by broth microdilution method. The method in brief: as §2
Assay [6] concerns Candida parapsilosis. Put plainly: Antimicrobial activity against Candida parapsilosis by broth microdilution method. Conditions: Lodderomyces parapsilosis. An outline of the steps:
as §1

In assay [7] the test system is Candida parapsilosis. Put plainly: Antimicrobial activity against Candida parapsilosis after 72 hrs by broth microdilution method. Conditions: Lodderomyces parapsilosis. The method in brief: as §2
The test system of assay [8] is Pichia kudriavzevii. Put plainly: Antimicrobial activity against Candida krusei by broth microdilution method. An outline of the steps:
as §1

For `CCOC(=O)c1cc(-c2ccc(OC)cc2)[nH]c1NNC(=O)CCOC`, the minimum inhibitory concentration (MIC) with Nakaseomyces glabratus [1] worked out at 12.5 µg/mL (≈ 34.6 µM); in the assay on Candida albicans [3], 6.25 µg/mL (≈ 17.3 µM); with Candida parapsilosis [6], 25 µg/mL (≈ 69.2 µM); against Pichia kudriavzevii [8] it was 50 µg/mL (≈ 138 µM). The minimum fungicidal concentration (MFC) with Candida albicans [2] was 6.25 µg/mL (≈ 17.3 µM); with Pichia kudriavzevii [4], 100 µg/mL (≈ 277 µM); in the assay on Nakaseomyces glabratus [5], 100 µg/mL (≈ 277 µM); with Candida parapsilosis [7], 100 µg/mL (≈ 277 µM).

Consider `CCCC(=O)NNc1[nH]c(-c2ccc(OC)cc2)cc1C(=O)OCC`, for which the MIC was greater than 100 µg/mL against Nakaseomyces glabratus [1], 12.5 µg/mL (≈ 36.2 µM) against Candida albicans [3], 12.5 µg/mL (≈ 36.2 µM) in the assay on Candida parapsilosis [6] and 50 µg/mL (≈ 145 µM) in the assay on Pichia kudriavzevii [8]. In addition, the MFC with Candida albicans [2] was 12.5 µg/mL (≈ 36.2 µM); against Pichia kudriavzevii [4] it was 100 µg/mL (≈ 290 µM); in the assay on Nakaseomyces glabratus [5], greater than 100 µg/mL; against Candida parapsilosis [7], greater than 100 µg/mL.

For `CCOC(=O)c1cc(-c2ccccc2)[nH]c1NNC(=O)Cc1ccc(OC)cc1`, the MIC is greater than 100 µg/mL in the assay with Nakaseomyces glabratus [1], greater than 100 µg/mL in the assay on Candida albicans [3], 50 µg/mL (≈ 127 µM) in the assay on Candida parapsilosis [6] and 50 µg/mL (≈ 127 µM) in the assay with Pichia kudriavzevii [8]. Also, the minimal fungicidal concentration (MFC) with Candida albicans [2], with Pichia kudriavzevii [4], in the assay with Nakaseomyces glabratus [5] and in the assay on Candida parapsilosis [7] was greater than 100 µg/mL in each case.

Regarding `CCOC(=O)c1cc(-c2ccccc2)[nH]c1NNC(=O)CCOC`, the MIC came out at 6.25 µg/mL (≈ 18.9 µM) against Nakaseomyces glabratus [1], 3.12 µg/mL (≈ 9.42 µM) against Candida albicans [3], 6.25 µg/mL (≈ 18.9 µM) against Candida parapsilosis [6] and 12.5 µg/mL (≈ 37.7 µM) with Pichia kudriavzevii [8]. In addition, the MFC against Candida albicans [2] was 6.25 µg/mL (≈ 18.9 µM); with Pichia kudriavzevii [4], 50 µg/mL (≈ 151 µM); with Nakaseomyces glabratus [5], 25 µg/mL (≈ 75.4 µM); with Candida parapsilosis [7] it was 25 µg/mL (≈ 75.4 µM).

As for `CC(=O)NNc1[nH]c(-c2ccccc2)cc1C#N`, the minimum inhibitory concentration (MIC) in the assay with Nakaseomyces glabratus [1] was found to be 6.25 µg/mL (≈ 26 µM); with Candida albicans [3], 3.12 µg/mL (≈ 13 µM); against Candida parapsilosis [6], 3.12 µg/mL (≈ 13 µM); in the assay on Pichia kudriavzevii [8], 3.12 µg/mL (≈ 13 µM). The MFC was found to be 3.12 µg/mL (≈ 13 µM) in the assay on Candida albicans [2], 6.25 µg/mL (≈ 26 µM) in the assay on Pichia kudriavzevii [4], 12.5 µg/mL (≈ 52 µM) in the assay with Nakaseomyces glabratus [5] and 12.5 µg/mL (≈ 52 µM) in the assay on Candida parapsilosis [7].

Turning to `CCOC(=O)c1cc(-c2ccccc2)[nH]c1NNC(=O)CC`, the MIC in the assay with Nakaseomyces glabratus [1] stood at 6.25 µg/mL (≈ 20.7 µM); against Candida albicans [3] it was 3.12 µg/mL (≈ 10.4 µM); in the assay on Candida parapsilosis [6] it was 6.25 µg/mL (≈ 20.7 µM); in the assay on Pichia kudriavzevii [8] it was 12.5 µg/mL (≈ 41.5 µM). Moreover, the minimal fungicidal concentration (MFC) stood at 12.5 µg/mL (≈ 41.5 µM) in the assay on Candida albicans [2], 25 µg/mL (≈ 83 µM) in the assay on Pichia kudriavzevii [4], 12.5 µg/mL (≈ 41.5 µM) with Nakaseomyces glabratus [5] and 25 µg/mL (≈ 83 µM) against Candida parapsilosis [7].

With `CCOC(=O)c1cc(-c2ccc(OC)cc2)[nH]c1NNC(=O)CC`, the minimal inhibitory concentration (MIC) in the assay with Nakaseomyces glabratus [1] worked out at 6.25 µg/mL (≈ 18.9 µM); with Candida albicans [3] it was 3.12 µg/mL (≈ 9.42 µM); against Candida parapsilosis [6], 12.5 µg/mL (≈ 37.7 µM); in the assay on Pichia kudriavzevii [8], 25 µg/mL (≈ 75.4 µM). The minimal fungicidal concentration (MFC) came out at 12.5 µg/mL (≈ 37.7 µM) in the assay on Candida albicans [2], 100 µg/mL (≈ 302 µM) in the assay with Pichia kudriavzevii [4], 12.5 µg/mL (≈ 37.7 µM) in the assay on Nakaseomyces glabratus [5] and 25 µg/mL (≈ 75.4 µM) against Candida parapsilosis [7].

Turning to `CCCC(=O)NNc1[nH]c(-c2ccc(Cl)cc2)cc1C(=O)OCC`, the minimum inhibitory concentration (MIC) in the assay on Nakaseomyces glabratus [1], in the assay on Candida albicans [3], with Candida parapsilosis [6] and with Pichia kudriavzevii [8] was greater than 100 µg/mL throughout. Besides, the MFC against Candida albicans [2], in the assay with Pichia kudriavzevii [4], with Nakaseomyces glabratus [5] and against Candida parapsilosis [7] was greater than 100 µg/mL throughout.

In the case of `CCCC(=O)NNc1[nH]c(-c2ccc(C)cc2)cc1C(=O)OCC`, the minimal inhibitory concentration (MIC) with Nakaseomyces glabratus [1] was greater than 100 µg/mL; in the assay with Candida albicans [3] it was greater than 100 µg/mL; in the assay on Candida parapsilosis [6] it was 25 µg/mL (≈ 75.9 µM); in the assay on Pichia kudriavzevii [8], greater than 100 µg/mL. Further, the MFC against Candida albicans [2], in the assay with Pichia kudriavzevii [4], with Nakaseomyces glabratus [5] and in the assay with Candida parapsilosis [7] was greater than 100 µg/mL each time.

`CCOC(=O)c1cc(-c2ccc(C)cc2)[nH]c1NNC(C)=O`: the minimal inhibitory concentration (MIC) is greater than 100 µg/mL against Nakaseomyces glabratus [1], greater than 100 µg/mL in the assay on Candida albicans [3], 50 µg/mL (≈ 166 µM) in the assay on Candida parapsilosis [6] and 100 µg/mL (≈ 332 µM) against Pichia kudriavzevii [8]. The MFC is greater than 100 µg/mL against Candida albicans [2], greater than 100 µg/mL in the assay on Pichia kudriavzevii [4], greater than 100 µg/mL with Nakaseomyces glabratus [5] and 50 µg/mL (≈ 166 µM) in the assay with Candida parapsilosis [7].

For `CCOC(=O)NNc1[nH]c(-c2ccccc2)cc1C(=O)OCC`, the MIC in the assay with Nakaseomyces glabratus [1] was 6.25 µg/mL (≈ 19.7 µM); against Candida albicans [3], 3.12 µg/mL (≈ 9.83 µM); against Candida parapsilosis [6], 6.25 µg/mL (≈ 19.7 µM); with Pichia kudriavzevii [8] it was 12.5 µg/mL (≈ 39.4 µM). Besides, the minimal fungicidal concentration (MFC) in the assay on Candida albicans [2] is 3.12 µg/mL (≈ 9.83 µM); in the assay on Pichia kudriavzevii [4], 25 µg/mL (≈ 78.8 µM); in the assay with Nakaseomyces glabratus [5], 12.5 µg/mL (≈ 39.4 µM); with Candida parapsilosis [7], 12.5 µg/mL (≈ 39.4 µM).

In the case of `CCOC(=O)c1cc(-c2ccccc2)[nH]c1NNC(C)=O`, the MIC against Nakaseomyces glabratus [1] stood at 12.5 µg/mL (≈ 43.5 µM); in the assay on Candida albicans [3], 12.5 µg/mL (≈ 43.5 µM); against Candida parapsilosis [6], 50 µg/mL (≈ 174 µM); with Pichia kudriavzevii [8] it was 50 µg/mL (≈ 174 µM). The minimal fungicidal concentration (MFC) with Candida albicans [2] was 12.5 µg/mL (≈ 43.5 µM); with Pichia kudriavzevii [4], 50 µg/mL (≈ 174 µM); in the assay with Nakaseomyces glabratus [5], greater than 100 µg/mL; against Candida parapsilosis [7] it was 100 µg/mL (≈ 348 µM).

For the compound `CCOC(=O)NNc1[nH]c(-c2ccc(Cl)cc2)cc1C(=O)OCC`, the MIC is greater than 100 µg/mL against Nakaseomyces glabratus [1], 25 µg/mL (≈ 71.1 µM) in the assay with Candida albicans [3], 12.5 µg/mL (≈ 35.5 µM) against Candida parapsilosis [6] and 50 µg/mL (≈ 142 µM) with Pichia kudriavzevii [8]. Besides, the MFC was greater than 100 µg/mL in the assay with Candida albicans [2], greater than 100 µg/mL against Pichia kudriavzevii [4], greater than 100 µg/mL against Nakaseomyces glabratus [5] and 12.5 µg/mL (≈ 35.5 µM) against Candida parapsilosis [7].

One may read the MIC as the smallest concentration in the dilution series that meets the test's criterion for growth inhibition. Usually MFC stands for the lowest tested concentration that kills the fungus rather than only halting it. Read a low MFC as greater fungicidal potency.
